Measured values taken from ChEMBL document CHEMBL5058577, “EUbOPEN Chemogenomics Library 2 (Multiplex)” (2022).

Tested on: HEK-293T
Assay: Multiplex assay against HEK293T
Assay type: toxicity, cell-based
Settings: human
In short: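 Cells were classed with CellPathfinder machine-learning gating, first as Hoechst high-intensity objects or normal cells, then (normal cells) as healthy, pyknosed or fragmented nuclei, and finally (pyknosed cells) as mitotic or apoptotic. Staining of live cells at seeding used Hoechst33342, BioTracker Green Microtubule Cytoskeleton Dye, MitoTracker Red and Annexin V Alexa Fluor 680, with imaging on a CQ1 microscope at 37°C and 5% CO2 after compound addition. Tubulin, mitochondrial-mass and membrane-permeability phenotypes are per cents of healthy-nucleus cells.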

[1] = 12 h, 1 µM, compound concentration 1 uM, replicate 1
[2] = 12 h, 1 µM, compound concentration 1 uM, replicate 2
[3] = 12 h, 10 µM, compound concentration 10 uM, replicate 1
[4] = 12 h, 10 µM, compound concentration 10 uM, replicate 2
[5] = 24 h, 1 µM, compound concentration 1 uM, replicate 1
[6] = 24 h, 1 µM, compound concentration 1 uM, replicate 2
[7] = 24 h, 10 µM, compound concentration 10 uM, replicate 1
[8] = 24 h, 10 µM, compound concentration 10 uM, replicate 2
[9] = 48 h, 1 µM, compound concentration 1 uM, replicate 1
[10] = 48 h, 1 µM, compound concentration 1 uM, replicate 2
[11] = 48 h, 10 µM, compound concentration 10 uM, replicate 1
[12] = 48 h, 10 µM, compound concentration 10 uM, replicate 2

SMILES: CCc1cc2cc(NS(=O)(=O)c3ccc(C#N)cc3)ccc2n(CC)c1=O
- Population Apoptotic (%) [1]: 43%
- Population Fragmented Nuclei (%) [1]: 8%
- Population Healthy Nuclei (%) [1]: 78%
- Population Hoechst High Intensity Objects (%) [1]: 9%
- Population Membrane Permeable-Phenotype (%) [1]: 0%
- Population Mitochondria Different-Phenotype (%) [1]: 37%
- Population Mitotic Cells (%) [1]: 56%
- Population Normal (%) [1]: 90%
- Population Pyknosed Nuclei (%) [1]: 12%
- Population Tubulin-Different-Phenotype (%) [1]: 28%
- Total Cell Count [1]: 411
- Population Apoptotic (%) [2]: 40%
- Population Fragmented Nuclei (%) [2]: 7%
- Population Hoechst High Intensity Objects (%) [2]: 7%
- Population Mitochondria Different-Phenotype (%) [2]: 64%
- Population Mitotic Cells (%) [2]: 59%
- Population Normal (%) [2]: 92%
- Population Pyknosed Nuclei (%) [2]: 14%
- Population Tubulin-Different-Phenotype (%) [2]: 29%
- Total Cell Count [2]: 338
- Population Apoptotic (%) [3]: 38%
- Population Fragmented Nuclei (%) [3]: 7%
- Population Healthy Nuclei (%) [3]: 80%
- Population Hoechst High Intensity Objects (%) [3]: 7%
- Population Membrane Permeable-Phenotype (%) [3]: 0%
- Population Mitochondria Different-Phenotype (%) [3]: 47%
- Population Mitotic Cells (%) [3]: 61%
- Population Normal (%) [3]: 92%
- Population Pyknosed Nuclei (%) [3]: 12%
- Population Tubulin-Different-Phenotype (%) [3]: 48%
- Total Cell Count [3]: 404
- Population Apoptotic (%) [4]: 65%
- Population Fragmented Nuclei (%) [4]: 6%
- Population Healthy Nuclei (%) [4]: 69%
- Population Hoechst High Intensity Objects (%) [4]: 16%
- Population Mitochondria Different-Phenotype (%) [4]: 71%
- Population Mitotic Cells (%) [4]: 34%
- Population Normal (%) [4]: 83%
- Population Pyknosed Nuclei (%) [4]: 23%
- Population Tubulin-Different-Phenotype (%) [4]: 41%
- Total Cell Count [4]: 291
- Population Apoptotic (%) [5]: 29%
- Population Fragmented Nuclei (%) [5]: 8%
- Population Healthy Nuclei (%) [5]: 80%
- Population Hoechst High Intensity Objects (%) [5]: 5%
- Population Membrane Permeable-Phenotype (%) [5]: 1%
- Population Mitochondria Different-Phenotype (%) [5]: 19%
- Population Mitotic Cells (%) [5]: 70%
- Population Normal (%) [5]: 94%
- Population Pyknosed Nuclei (%) [5]: 11%
- Population Tubulin-Different-Phenotype (%) [5]: 18%
- Total Cell Count [5]: 510
- Population Apoptotic (%) [6]: 43%
- Population Fragmented Nuclei (%) [6]: 7%
- Population Healthy Nuclei (%) [6]: 84%
- Population Membrane Permeable-Phenotype (%) [6]: 0%
- Population Mitochondria Different-Phenotype (%) [6]: 44%
- Population Mitotic Cells (%) [6]: 56%
- Population Pyknosed Nuclei (%) [6]: 7%
- Population Tubulin-Different-Phenotype (%) [6]: 22%
- Total Cell Count [6]: 403
- Population Apoptotic (%) [7]: 33%
- Population Fragmented Nuclei (%) [7]: 9%
- Population Healthy Nuclei (%) [7]: 80%
- Population Hoechst High Intensity Objects (%) [7]: 6%
- Population Membrane Permeable-Phenotype (%) [7]: 0%
- Population Mitochondria Different-Phenotype (%) [7]: 36%
- Population Mitotic Cells (%) [7]: 66%
- Population Normal (%) [7]: 93%
- Population Pyknosed Nuclei (%) [7]: 10%
- Population Tubulin-Different-Phenotype (%) [7]: 32%
- Total Cell Count [7]: 478
- Population Apoptotic (%) [8]: 63%
- Population Fragmented Nuclei (%) [8]: 10%
- Population Healthy Nuclei (%) [8]: 73%
- Population Hoechst High Intensity Objects (%) [8]: 17%
- Population Membrane Permeable-Phenotype (%) [8]: 1%
- Population Mitochondria Different-Phenotype (%) [8]: 58%
- Population Mitotic Cells (%) [8]: 36%
- Population Normal (%) [8]: 82%
- Population Pyknosed Nuclei (%) [8]: 16%
- Population Tubulin-Different-Phenotype (%) [8]: 29%
- Total Cell Count [8]: 332
- Population Apoptotic (%) [9]: 30%
- Population Fragmented Nuclei (%) [9]: 11%
- Population Healthy Nuclei (%) [9]: 81%
- Population Hoechst High Intensity Objects (%) [9]: 2%
- Population Membrane Permeable-Phenotype (%) [9]: 1%
- Population Mitochondria Different-Phenotype (%) [9]: 11%
- Population Mitotic Cells (%) [9]: 69%
- Population Normal (%) [9]: 97%
- Population Pyknosed Nuclei (%) [9]: 6%
- Population Tubulin-Different-Phenotype (%) [9]: 13%
- Total Cell Count [9]: 878
- Population Apoptotic (%) [10]: 38%
- Population Fragmented Nuclei (%) [10]: 14%
- Population Healthy Nuclei (%) [10]: 79%
- Population Hoechst High Intensity Objects (%) [10]: 4%
- Population Mitochondria Different-Phenotype (%) [10]: 23%
- Population Mitotic Cells (%) [10]: 61%
- Population Normal (%) [10]: 95%
- Population Pyknosed Nuclei (%) [10]: 5%
- Population Tubulin-Different-Phenotype (%) [10]: 12%
- Total Cell Count [10]: 608
- Population Apoptotic (%) [11]: 26%
- Population Fragmented Nuclei (%) [11]: 14%
- Population Healthy Nuclei (%) [11]: 78%
- Population Hoechst High Intensity Objects (%) [11]: 4%
- Population Membrane Permeable-Phenotype (%) [11]: 1%
- Population Mitochondria Different-Phenotype (%) [11]: 23%
- Population Mitotic Cells (%) [11]: 73%
- Population Normal (%) [11]: 95%
- Population Pyknosed Nuclei (%) [11]: 6%
- Population Tubulin-Different-Phenotype (%) [11]: 20%
- Total Cell Count [11]: 734
- Population Apoptotic (%) [12]: 47%
- Population Fragmented Nuclei (%) [12]: 16%
- Population Healthy Nuclei (%) [12]: 73%
- Population Hoechst High Intensity Objects (%) [12]: 10%
- Population Mitochondria Different-Phenotype (%) [12]: 40%
- Population Mitotic Cells (%) [12]: 52%
- Population Normal (%) [12]: 89%
- Population Pyknosed Nuclei (%) [12]: 9%
- Population Tubulin-Different-Phenotype (%) [12]: 23%
- Total Cell Count [12]: 383
